The values below come from ChEMBL document CHEMBL3627666, “5-Lipoxygenase inhibitors suppress RANKL-induced osteoclast formation via NFATc1 expression” (Bioorg Med Chem, 2015).

SMILES strings stand for the structures. The source made the active and inactive calls. The rule behind the calls is not given here.

A short description of data set [1]: Cytotoxicity against mouse BMM cells assessed as cell survival after 4 days by MTT assay. Conditions: bmmc, 96 h. The class given is cell-based. The essentials:
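BMMs were kept in α-MEM with M-CSF (30 ng/mL) with or without compound (10 µM) for 4 days. MTT was added for 5 h in the dark, then 10% SDS in 0.01 M HCl was added overnight. Absorbance was read at 570 nm. Mean ± SD, three independent experiments.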
On the technique in general: Tetrazolium dyes change colour on reduction, which living cells bring about.

In a further data set the test system is BMMC. Put plainly: Antiosteoclast activity in mouse BMM cells assessed as reduction of LPS-induced osteoclast formation at 10 uM after 4 days by TRAP+ staining based light microscopy. The class given is functional, cell-based.
The subject of a further data set is Mus musculus. Put plainly: Antiosteoclast activity in mouse assessed as reduction of LPS-induced osteoclast formation in calvarial bone at 5 mg/kg, ip administered daily with LPS challenge after first day of compound dosing measured 6 days after LPS injection. The data set is classed as functional, organism-based. The essentials:
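Six-week-old male mice, three groups, received compound at 5 mg/kg ip daily or vehicle (corn oil/DMSO 9:1). After one day, LPS (5 mg/kg) or PBS was injected subcutaneously over the calvaria. Mice were killed 6 days post-LPS. Whole calvariae were fixed in 4% paraformaldehyde and TRAP-stained, and TRAP⁺ area was quantified by image analysis.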

Data set [2] has as its target T1, Tumor necrosis factor ligand superfamily member 11 (Mus musculus) (UniProt O35235).
T1 sequence (whole entry): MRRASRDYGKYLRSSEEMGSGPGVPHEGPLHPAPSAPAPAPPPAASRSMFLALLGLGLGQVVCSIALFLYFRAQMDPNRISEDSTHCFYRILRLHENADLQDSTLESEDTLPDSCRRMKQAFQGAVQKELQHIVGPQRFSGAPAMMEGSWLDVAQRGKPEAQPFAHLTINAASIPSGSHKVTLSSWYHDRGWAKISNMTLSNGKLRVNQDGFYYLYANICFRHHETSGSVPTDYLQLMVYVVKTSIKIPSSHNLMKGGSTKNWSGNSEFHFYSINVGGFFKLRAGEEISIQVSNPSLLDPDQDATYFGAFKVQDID
Conditions: BMM, 10 uM.

Data set [3] has as its target T2, Polyunsaturated fatty acid 5-lipoxygenase (Mus musculus, UniProt P48999).
T2 sequence (P48999 whole entry): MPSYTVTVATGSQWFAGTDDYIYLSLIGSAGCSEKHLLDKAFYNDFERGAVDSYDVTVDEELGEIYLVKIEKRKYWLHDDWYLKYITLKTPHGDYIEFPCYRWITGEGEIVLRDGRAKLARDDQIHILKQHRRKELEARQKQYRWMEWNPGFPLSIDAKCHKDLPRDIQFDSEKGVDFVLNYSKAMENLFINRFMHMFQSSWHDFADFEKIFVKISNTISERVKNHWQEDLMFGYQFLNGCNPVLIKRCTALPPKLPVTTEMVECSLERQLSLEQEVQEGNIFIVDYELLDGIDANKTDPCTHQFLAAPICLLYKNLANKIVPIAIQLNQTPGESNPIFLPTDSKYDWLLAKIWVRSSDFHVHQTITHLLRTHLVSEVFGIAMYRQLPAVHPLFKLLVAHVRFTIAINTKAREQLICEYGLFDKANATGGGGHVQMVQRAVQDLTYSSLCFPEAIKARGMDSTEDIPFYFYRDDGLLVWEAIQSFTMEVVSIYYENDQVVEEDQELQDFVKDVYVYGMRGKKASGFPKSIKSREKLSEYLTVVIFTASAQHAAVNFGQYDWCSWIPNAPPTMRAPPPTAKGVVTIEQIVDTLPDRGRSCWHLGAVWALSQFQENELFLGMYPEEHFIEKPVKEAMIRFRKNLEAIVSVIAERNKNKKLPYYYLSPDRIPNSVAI
The data set is described as follows: Inhibition of 5-LO in mouse BMMC cells assessed as formation of LTC4 after 30 mins by enzyme immunoassay.

For data set [4], the target named is T1, Tumor necrosis factor ligand superfamily member 11 (Mus musculus). Conditions: BMM, 10 uM. This is another data set of the same source.
Data set [5] shares this target. The conditions noted are these: BMM, 10 uM. The source holds these as a separate data set.
Data set [6] has the same target. The conditions noted are these: BMM, 10 uM. The source holds these as a separate data set.
For data set [7] the target is unchanged. Conditions: BMMC, 10 uM.

With `CCc1ccc(Nc2nc3cc(NC(=O)CCCCOc4ccc(/C(N)=N/O)cc4)ccc3o2)cc1`, the Activity entry in data set [1] is “Non-toxic”. The outcome with BMMC and in the data set on Mus musculus was Active. Also, the inhibition entry in [2], in [4], in data set [5] and in [6] was “Active” throughout. The half-maximal inhibitory concentration (IC50) in data set [3] was 1.72 µM. Further, the inhibition result in data set [7] is “inactive”.

For the compound `COc1ccc(Nc2nc3cc(NC(=O)CCCCOc4ccc(/C(N)=N/O)cc4)ccc3o2)cc1`, the IC50 in data set [3] turned out to be 4.9 µM.

`N/C(=N\O)c1ccc(OCCCCC(=O)Nc2ccc3oc(Nc4ccccc4)nc3c2)cc1`: the concentration for half-maximal inhibition (IC50) in data set [3] came out at 4.1 µM.

The term IC50 denotes the concentration that gives 50% inhibition.
